Assay results taken from ChEMBL document CHEMBL1165950, “Design and synthesis of new potent anticancer pyrazoles with high FLT3 kinase inhibitory selectivity” (Bioorg Med Chem, 2010).

Assays:
Assay type in all cases: functional
NCI-H522 = test: Cytotoxicity against human NCI-H522 cells assessed as cell growth at 0.01 uM after 48 hrs by sulforhodamine B assay; conditions: NCI-H522, 48 h, read-out: Activity
SK-OV-3 [1] = test: Cytotoxicity against human SKOV3 cells assessed as cell growth at 1 uM after 48 hrs by sulforhodamine B assay; conditions: SK-OV-3, 48 h, read-out: Activity
T47D = test: Cytotoxicity against human T47D cells assessed as cell growth at 0.001 uM after 48 hrs by sulforhodamine B assay; conditions: read-out: Activity
OVCAR-8 = test: Cytotoxicity against human OVCAR8 cells assessed as cell growth at 0.001 uM after 48 hrs by sulforhodamine B assay; conditions: OVCAR-8, 48 h, read-out: Activity
UACC-62 [2] = test: Cytotoxicity against human UACC62 cells assessed as cell growth at 0.01 uM after 48 hrs by sulforhodamine B assay; conditions: UACC-62, 48 h, read-out: Activity
OVCAR-4 = test: Cytotoxicity against human OVCAR4 cells assessed as cell growth at 10 uM after 48 hrs by sulforhodamine B assay; conditions: OVCAR-4, 48 h, read-out: Activity
PC-3 = test: Cytotoxicity against human PC3 cells assessed as cell growth at 10 uM; conditions: read-out: Activity
In short: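 NCI-60 screen: cells grown in RPMI 1640 with 5% FBS and 2 mM L-glutamine, plated at 5000–40,000 cells/well according to doubling time, and preincubated 24 h at 37 °C, 5% CO2. The single 10 µM dose (DMSO stock) was added, then incubated 48 h. Cells were TCA-fixed and stained with 0.4% SRB, read at 515 nm, and growth % calculated against time-zero and control plates.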

OVCAR-5 = test: Cytotoxicity against human OVCAR5 cells assessed as cell growth at 10 uM after 48 hrs by sulforhodamine B assay; conditions: OVCAR-5, 48 h, read-out: Activity
SNB-19 = test: Cytotoxicity against human SNB19 cells assessed as cell growth at 1 uM after 48 hrs by sulforhodamine B assay; conditions: SNB-19, 48 h, read-out: Activity
SF-268 = test: Cytotoxicity against human SF268 cells assessed as cell growth at 10 uM after 48 hrs by sulforhodamine B assay; conditions: SF-268, 48 h, read-out: Activity
SNB-75 = test: Cytotoxicity against human SNB75 cells assessed as cell growth at 0.001 uM after 48 hrs by sulforhodamine B assay; conditions: SNB-75, 48 h, read-out: Activity
HOP-92 = test: Cytotoxicity against human HOP92 cells assessed as cell growth at 0.001 uM after 48 hrs by sulforhodamine B assay; conditions: HOP-92, 48 h, read-out: Activity
DU-145 [3] = test: Cytotoxicity against human DU145 cells assessed as cell growth at 100 nM after 48 hrs by sulforhodamine B assay; conditions: DU-145, 48 h, read-out: Activity
HL-60(TB) = test: Growth inhibition of human HL-60(TB) cells after 48 hrs by sulforhodamine B assay; conditions: HL-60, 48 h
In short: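 NCI 60-cell SRB screen. Cells in RPMI 1640 with 5% FBS and 2 mM L-glutamine are preincubated 24 h, then exposed to five concentrations (10-fold or 1/2-log dilutions from DMSO stock) for 48 h at 37 °C. Suspension cells are fixed with 80% TCA (final 16%), and A515 is read. IC50 is taken as the concentration where [(Ti−Tz)/(C−Tz)]×100 = 50, i.e. 50% reduction in net protein increase.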

M14 = test: Cytotoxicity against human M14 cells assessed as cell growth at 0.01 uM after 48 hrs by sulforhodamine B assay; conditions: M14, 48 h, read-out: Activity
UACC-62 [4] = test: Cytotoxicity against human UACC62 cells assessed as cell growth at 10 uM after 48 hrs by sulforhodamine B assay; conditions: UACC-62, 48 h, read-out: Activity
[5] = Cytotoxicity against human RPMI8266 cells assessed as cell growth at 1 uM after 48 hrs by sulforhodamine B assay; conditions: read-out: Activity
Malme-3M [6] = test: Growth inhibition of human MALME-3M cells after 48 hrs by sulforhodamine B assay; conditions: for CC50: read-out: LC50 (the source's name)
In short: (§1)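 NCI 60-cell screen, five-dose mode. Cells grown in RPMI 1640 with 5% FBS and 2 mM L-glutamine and plated at 5000-40,000 cells/well according to doubling time. After 24 h preincubation, a Tz plate was TCA-fixed. Five concentrations (10-fold or 1/2 log dilutions) were applied for 48 h at 37 °C. SRB staining read at 515 nm. IC50 taken from [(Ti-Tz)/(C-Tz)]×100 = 50.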

Malme-3M [7] = test: Cytotoxicity against human MALME-3M cells assessed as cell growth at 1 uM after 48 hrs by sulforhodamine B assay; conditions: read-out: Activity
CCRF-CEM = test: Growth inhibition of human CCRF-CEM cells after 48 hrs by sulforhodamine B assay
In short: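 NCI five-dose SRB assay in RPMI 1640 with 5% FBS and 2 mM L-glutamine. Cells were preincubated 24 h, then exposed 48 h at 37 °C to five concentrations (10-fold or half-log serial dilutions from DMSO stocks). TCA fixation, SRB staining, and absorbance at 515 nm followed. IC50 was taken where [(Ti−Tz)/(C−Tz)]×100 = 50, with Tz as time-zero cell density.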

DU-145 [8] = test: Cytotoxicity against human DU145 cells assessed as cell growth at 1 uM after 48 hrs by sulforhodamine B assay; conditions: DU-145, 48 h, read-out: Activity
MDA-MB-231 = test: Cytotoxicity against human MDA-MB-231 cells assessed as cell growth at 0.01 uM after 48 hrs by sulforhodamine B assay; conditions: MDA-MB-231, 48 h, read-out: Activity
BT-549 = test: Cytotoxicity against human BT549 cells assessed as cell growth at 0.001 uM after 48 hrs by sulforhodamine B assay; conditions: BT-549, 48 h, read-out: Activity
In short: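 NCI-60 five-dose screen. Cells were grown in RPMI 1640 with 5% FBS and 2 mM L-glutamine, plated at 5000–40,000 cells/well and preincubated for 24 h. Time-zero plates were TCA-fixed. DMSO-solubilized drug was added at five concentrations (10-fold or ½-log serial dilutions) for 48 h at 37 °C, 5% CO2. Cells were TCA-fixed, stained with 0.4% SRB and read at 515 nm. Percent growth used time-zero, control and test absorbances.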

SN12C = test: Cytotoxicity against human SN12C cells assessed as cell growth at 0.01 uM after 48 hrs by sulforhodamine B assay; conditions: read-out: Activity
HCT-15 = test: Cytotoxicity against human HCT15 cells assessed as cell growth at 0.01 uM after 48 hrs by sulforhodamine B assay; conditions: HCT-15, 48 h, read-out: Activity
SK-OV-3 [9] = test: Cytotoxicity against human SKOV3 cells assessed as cell growth at 0.01 uM after 48 hrs by sulforhodamine B assay; conditions: SK-OV-3, 48 h, read-out: Activity
U-251 = test: Growth inhibition of human U251 cells after 48 hrs by sulforhodamine B assay; conditions: U-251, 48 h; for CC50: read-out: LC50 (the source's name); in short: as §1

Row | Compound | growth at 0.01 µM (NCI-H522) [%] | growth at 1 µM (SK-OV-3 [1]) [%] | growth at 0.001 µM (T47D) [%] | growth at 0.001 µM (OVCAR-8) [%] | growth at 0.01 µM (UACC-62 [2]) [%] | growth at 10 µM (OVCAR-4) [%] | growth at 10 µM (PC-3) [%] | growth at 10 µM (OVCAR-5) [%] | growth at 1 µM (SNB-19) [%] | growth at 10 µM (SF-268) [%] | growth at 0.001 µM (SNB-75) [%] | growth at 0.001 µM (HOP-92) [%] | growth at 0.1 µM (DU-145 [3]) [%] | GI50 (HL-60(TB)) [µM] | LC50 (HL-60(TB)) [µM] | TGI (HL-60(TB)) [µM] | growth at 0.01 µM (M14) [%] | growth at 10 µM (UACC-62 [4]) [%] | growth at 1 µM [5] [%] | GI50 (Malme-3M [6]) [µM] | other results
1 | COc1cc(C)cc(-c2c(-c3ccnc(-c4ccc(N(C)C)cc4)c3)cnn2CC#N)c1 | -7 | 36 | 90 | 101 | 38 | 25 | 27.6 | 97 | 36 | 20 | 88 | 26 | -51 | 0.105 | > 100 | 0.465 | -19 | 16 | -31 | 0.0598 | TGI (Malme-3M [6]): > 100 µM; CC50 (Malme-3M [6]): > 100 µM; growth at 1 µM (Malme-3M [7]): 40%; GI50 (CCRF-CEM): 0.237 µM; LC50 (CCRF-CEM): > 100 µM; TGI (CCRF-CEM): > 100 µM; growth at 1 µM (DU-145 [8]): -47%; growth at 0.01 µM (MDA-MB-231): 88%; growth at 0.001 µM (BT-549): 93%; growth at 0.01 µM (SN12C): 75%; growth at 0.01 µM (HCT-15): 12%; growth at 0.01 µM (SK-OV-3 [9]): 47%; GI50 (U-251): 0.178 µM; TGI (U-251): > 100 µM; CC50 (U-251): > 100 µM
2 | COc1cc(C)cc(-c2c(-c3ccnc(-c4ccc(C(C)=O)cc4)c3)cnn2CC#N)c1 | 81 | 19 | 93 | 103 | 88 | 30 | 77.3 | 72 | 60 | 23 | 80 | 84 | 89 | 2.26 | > 100 | 6.5 | 86 | 35 | -4 | 5.82 | TGI (Malme-3M [6]): > 100 µM; CC50 (Malme-3M [6]): > 100 µM; growth at 1 µM (Malme-3M [7]): 36%; GI50 (CCRF-CEM): 2.97 µM; LC50 (CCRF-CEM): > 100 µM; TGI (CCRF-CEM): > 100 µM; growth at 1 µM (DU-145 [8]): 16%; growth at 0.01 µM (MDA-MB-231): 95%; growth at 0.001 µM (BT-549): 96%; growth at 0.01 µM (SN12C): 93%; growth at 0.01 µM (HCT-15): 95%; growth at 0.01 µM (SK-OV-3 [9]): 98%; GI50 (U-251): 2.89 µM; TGI (U-251): > 100 µM; CC50 (U-251): > 100 µM
